The source of these data is ChEMBL document CHEMBL4364341, “Radiosensitization of Head and Neck Squamous Cell Carcinoma (HNSCC) by a Podophyllotoxin” (ACS Med Chem Lett, 2019).

The test system of experiment [1] is FaDu. Put plainly: Synergistic induction of cell cycle arrest in human FADU cells assessed as decrease in cyclin B1 at 0.5 uM followed by irradiation with 5 Gy IR incubated for 48 hrs by immunoblot analysis. It is filed as functional, cell-based. An outline of the steps:
(§1)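 FaDu cells received drug, 5 Gy IR, or both; vehicle-only controls. Lysates collected after 48 h and immunoblotted with primary antibodies to NRF2, cyclin B1, CDK1, Bax and Bcl-2. Membranes stripped and reprobed for beta-actin as loading control.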
For orientation: A western blot detects proteins with antibodies after separation by electrophoresis.

Experiment [2] concerns SCC-25. As to the kind of experiment: Synergistic induction of cell cycle arrest in human SCC25 cells assessed as decrease in accumulation at G0/G1 phase at 0.5 uM followed irradiation with 5Gy IR incubated for 24 hrs by propidium iodide staining based flow cytometry. The class given is functional. Summed up: (§2)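 FaDu or SCC-25 cells, untreated, given 5 Gy IR, drug, or drug plus 5 Gy. Cell-cycle distribution by propidium iodide staining and flow cytometry at 6 h and 24 h after treatment. G0/G1, S and G2/M fractions compared with control by t test.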
(In general: A flow cytometer gives signals particle by particle.)

Experiment [3] concerns FaDu. As to the kind of experiment: Synergistic antiproliferative activity against human FADU cells assessed as combination index at 0.005 uM preincubated for 1 hr followed by irradiation with 5 Gy IR and measured after 6 days by MTT assay. The class given is functional. Summed up:
(§3)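 Combination index was calculated by the Chou–Talalay median-effect method from the 6-day MTT viability data of the single-plate compound/X-ray (2.5, 5, 10 Gy) design. CI < 1 denotes synergy, CI = 1 additivity and CI > 1 antagonism.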
A general note: Formazan colour is commonly taken as a measure of viable cells.

In experiment [4] the test system is SCC-25. As to the kind of experiment: Synergistic antiproliferative activity against human SCC25 cells assessed as fractional inhibition at 0.05 uM preincubated for 1 hr followed by irradiation with 10 Gy IR and measured after 6 days by MTT assay (reference value: 0.347). The class given is functional. Summed up:
(§4)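 SCC-25 cells seeded 1000/well in 96-well plates in DMEM/10% FBS and left 24 h. Drug or vehicle added, then after 1 h X-irradiated to 2.5, 5 or 10 Gy on one plate using a shifted lead shield. Plates incubated 6 days, then MTT (0.5 mg/mL, 45 min), DMSO solubilisation, absorbance at 570 nm. Fractional inhibition = 1 − fraction of surviving cells.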

Experiment [5] deals with FaDu. Put plainly: Synergistic antiproliferative activity against human FADU cells assessed as reduction in cell viability at 1 uM preincubated for 1 hr followed by irradiation with 5 Gy IR and measured after 6 days by MTT assay relative to control. It is filed as functional. As to conditions: light or radiation study. An outline of the steps:
(§5)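 FaDu or SCC-25 cells were grown in DMEM with 10% FBS at 37 °C and 5% CO2. They were seeded at 1000 cells/well in 96-well plates for 24 h, then dosed with compound (fresh DMSO stock diluted in medium) or vehicle. After 1 h, X-rays were given with a sliding 5 mm lead shield, so one plate held 0, 2.5, 5 and 10 Gy columns. After 6 days, MTT (0.5 mg/mL, 45 min) was added, then DMSO, and A570 was read. Values were normalised to the unirradiated vehicle control. Fractional inhibition = 1 − surviving fraction.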

In experiment [6] the test system is FaDu. As to the kind of experiment: Synergistic antiproliferative activity against human FADU cells assessed as fractional inhibition at 0.5 uM preincubated for 1 hr followed by irradiation with 10 Gy IR and measured after 6 days by MTT assay (reference value: 0.388). The class given is functional. Summed up: as §5
The subject of experiment [7] is SCC-25. As to the kind of experiment: Synergistic antiproliferative activity against human SCC25 cells assessed as fractional inhibition at 0.5 uM preincubated for 1 hr followed by irradiation with 10 Gy IR and measured after 6 days by MTT assay (reference value: 0.347). The class given is functional. Summed up:
as §4

Experiment [8] has as its system FaDu. Put plainly: Synergistic antiproliferative activity against human FADU cells assessed as reduction in cell viability at 1 uM preincubated for 1 hr followed by irradiation with 2.5 Gy IR and measured after 6 days by MTT assay relative to control. The class given is functional. The conditions noted are these: light or radiation study. An outline of the steps: as §5

Experiment [9] concerns FaDu. As to the kind of experiment: Synergistic induction of cell cycle arrest in human FADU cells assessed as decrease in accumulation at S phase at 0.5 uM followed irradiation with 5Gy IR incubated for 24 hrs by propidium iodide staining based flow cytometry. The class given is functional. Summed up:
as §2

Experiment [10] relates to FaDu. Put plainly: Synergistic induction of cell cycle arrest in human FADU cells assessed as decrease in CDK1 at 0.5 uM followed by irradiation with 5 Gy IR incubated for 48 hrs by immunoblot analysis. The class given is functional, cell-based. An outline of the steps: as §1
Experiment [11] concerns FaDu. Put plainly: Synergistic antiproliferative activity against human FADU cells assessed as fractional inhibition at 0.05 uM preincubated for 1 hr followed by irradiation with 2.5 Gy IR and measured after 6 days by MTT assay (reference value: 0.131). The class given is functional. Summed up: as §5
In experiment [12] the test system is FaDu. Put plainly: Synergistic antiproliferative activity against human FADU cells assessed as fractional inhibition at 5 uM preincubated for 1 hr followed by irradiation with 10 Gy IR and measured after 6 days by MTT assay (reference value: 0.388). It is filed as functional. Summed up:
as §5

The test system of experiment [13] is FaDu. As to the kind of experiment: Synergistic antiproliferative activity against human FADU cells assessed as combination index at 0.5 uM preincubated for 1 hr followed by irradiation with 10 Gy IR and measured after 6 days by MTT assay. It is filed as functional. Summed up:
as §3

Experiment [14] concerns the target T1, Nuclear factor erythroid 2-related factor 2 (Homo sapiens) (UniProt Q16236).
T1 sequence (whole entry): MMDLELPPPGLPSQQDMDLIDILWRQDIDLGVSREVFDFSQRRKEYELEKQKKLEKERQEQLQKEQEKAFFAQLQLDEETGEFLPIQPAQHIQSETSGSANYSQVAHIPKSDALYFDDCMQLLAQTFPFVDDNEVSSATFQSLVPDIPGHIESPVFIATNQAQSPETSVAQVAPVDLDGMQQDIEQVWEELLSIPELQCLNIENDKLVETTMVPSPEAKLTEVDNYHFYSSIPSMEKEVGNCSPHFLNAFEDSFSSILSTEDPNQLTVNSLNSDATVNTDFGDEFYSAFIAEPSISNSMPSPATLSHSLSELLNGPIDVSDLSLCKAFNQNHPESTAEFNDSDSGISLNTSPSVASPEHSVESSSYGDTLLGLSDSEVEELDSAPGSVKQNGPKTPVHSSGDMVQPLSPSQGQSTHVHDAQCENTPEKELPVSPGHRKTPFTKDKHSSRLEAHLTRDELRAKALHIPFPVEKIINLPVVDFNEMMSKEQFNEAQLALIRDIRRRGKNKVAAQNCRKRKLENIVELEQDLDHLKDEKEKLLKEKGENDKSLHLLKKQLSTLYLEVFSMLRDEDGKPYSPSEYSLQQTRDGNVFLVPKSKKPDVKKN
As to the kind of experiment: Inhibition of Nrf2 in human FADU cells at 0.5 uM incubated for 48 hrs by immunofluorescence analysis. The class given is cell-based. Summed up:
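FaDu cells received compound, 5 Gy IR, or both, and Nrf2 was imaged by immunofluorescence 48 h later.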

Experiment [15] relates to FaDu. As to the kind of experiment: Synergistic induction of apoptosis in human FADU cells assessed as increase in caspase at 0.5 uM followed by irradiation with 5 Gy IR incubated for 48 hrs by luminescence based analysis. It is filed as functional, cell-based.
In experiment [16] the test system is SCC-25. As to the kind of experiment: Antiproliferative activity against human SCC25 cells assessed as fractional inhibition at 0.5 uM after 6 days in absence of irradiation by MTT assay. It is filed as functional. Summed up: as §5
The subject of experiment [17] is FaDu. As to the kind of experiment: Induction of cell cycle arrest in human FADU cells assessed as decrease in cyclin B1 at 0.5 uM incubated for 48 hrs by immunoblot analysis. The class given is functional, cell-based. An outline of the steps:
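FaDu cells received compound at 0.5 μM, 5 Gy IR, or both. After 48 h, lysates were immunoblotted for NRF2, cyclin B1, CDK1, Bax and Bcl-2. Membranes were then stripped and reprobed for β-actin as the loading control.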

Active and inactive are the calls of the source. The calls are words filed in the database; no cut-off is given here.

With `COc1ccc2c(c1)N(CCO)C1=C(C(=O)OC1)C2c1ccccc1` (configuration not stated), the outcome in experiment [1], in experiment [2], in experiment [9], in experiment [10], in experiment [15] and in [17] was Active. Moreover, the CI worked out at 1.822 in experiment [3] and 0.319 in experiment [13]. Besides, the “fractional inhibitory concentration index (FICI)” value in experiment [4] is recorded as 0.379; in experiment [6], 0.613; in [7], 0.713; in [11] it was 0.383; in experiment [12], 0.681; in experiment [16] it was 0.361. Besides, the figures for the inhibition at 1 µM in experiment [5] and in experiment [8] were 48% and 30%, respectively. The inhibition – broadly, the percentage by which the read-out fell short of the control – in experiment [14] is “Active”.
